Measured values taken from ChEMBL document CHEMBL1671850, “Discovery of a benzo[e]pyrimido-[5,4-b][1,4]diazepin-6(11H)-one as a Potent and Selective Inhibitor of Big MAP Kinase 1” (ACS Med Chem Lett, 2011).

Tests used:
[1] = target: Mitogen-activated protein kinase 7 (Homo sapiens, UniProt Q13164); assay: Inhibition of EGF-induced BMK1 autophosphorylation in human HeLa cells by SDS-PAGE analysis; assay type: cell-based
[2] = target: Serine/threonine-protein kinase DCLK1 (Homo sapiens, UniProt O15075); assay: Binding affinity to DCAMKL1 by immobilized ligand displacement assay
Serine/threonine-protein kinase DCLK1, sequence (O15075 whole entry): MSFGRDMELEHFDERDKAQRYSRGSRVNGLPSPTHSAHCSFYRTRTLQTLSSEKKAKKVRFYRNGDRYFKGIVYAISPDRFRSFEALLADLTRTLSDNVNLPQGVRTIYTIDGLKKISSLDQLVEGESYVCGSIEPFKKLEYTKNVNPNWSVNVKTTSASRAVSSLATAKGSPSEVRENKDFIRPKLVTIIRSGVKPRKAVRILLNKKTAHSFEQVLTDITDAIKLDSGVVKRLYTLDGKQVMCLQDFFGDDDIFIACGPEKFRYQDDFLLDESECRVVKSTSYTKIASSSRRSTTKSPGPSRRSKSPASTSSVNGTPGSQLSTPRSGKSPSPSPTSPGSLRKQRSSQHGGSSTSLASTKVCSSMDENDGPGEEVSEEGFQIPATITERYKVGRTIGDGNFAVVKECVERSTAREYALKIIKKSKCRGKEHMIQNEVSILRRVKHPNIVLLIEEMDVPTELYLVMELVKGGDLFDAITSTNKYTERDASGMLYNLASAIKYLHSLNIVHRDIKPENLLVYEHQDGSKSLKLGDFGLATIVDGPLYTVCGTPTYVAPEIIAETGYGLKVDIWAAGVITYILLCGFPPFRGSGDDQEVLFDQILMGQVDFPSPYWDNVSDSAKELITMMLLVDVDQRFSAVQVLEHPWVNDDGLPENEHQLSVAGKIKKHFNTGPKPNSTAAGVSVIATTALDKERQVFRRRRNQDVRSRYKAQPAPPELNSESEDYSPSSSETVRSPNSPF
In short: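 Dissociation constant (Kd) measured in the Ambit KINOMEScan competition binding format, which reads kinase displacement from an immobilized ligand.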

[3] = target: Serine/threonine-protein kinase DCLK2 (Homo sapiens, UniProt Q8N568); assay: Binding affinity to DCAMKL2 by immobilized ligand displacement assay
In short: (§1)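 KINOMEscan-type competition binding: displacement of kinase from an immobilized ligand; Kd values determined for individual kinases.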

[4] = target: Non-receptor tyrosine-protein kinase TNK1 (Homo sapiens, UniProt Q13470); assay: Binding affinity to TNK1 by immobilized ligand displacement assay; in short: as §1
Non-receptor tyrosine-protein kinase TNK1, sequence (Q13470 whole entry): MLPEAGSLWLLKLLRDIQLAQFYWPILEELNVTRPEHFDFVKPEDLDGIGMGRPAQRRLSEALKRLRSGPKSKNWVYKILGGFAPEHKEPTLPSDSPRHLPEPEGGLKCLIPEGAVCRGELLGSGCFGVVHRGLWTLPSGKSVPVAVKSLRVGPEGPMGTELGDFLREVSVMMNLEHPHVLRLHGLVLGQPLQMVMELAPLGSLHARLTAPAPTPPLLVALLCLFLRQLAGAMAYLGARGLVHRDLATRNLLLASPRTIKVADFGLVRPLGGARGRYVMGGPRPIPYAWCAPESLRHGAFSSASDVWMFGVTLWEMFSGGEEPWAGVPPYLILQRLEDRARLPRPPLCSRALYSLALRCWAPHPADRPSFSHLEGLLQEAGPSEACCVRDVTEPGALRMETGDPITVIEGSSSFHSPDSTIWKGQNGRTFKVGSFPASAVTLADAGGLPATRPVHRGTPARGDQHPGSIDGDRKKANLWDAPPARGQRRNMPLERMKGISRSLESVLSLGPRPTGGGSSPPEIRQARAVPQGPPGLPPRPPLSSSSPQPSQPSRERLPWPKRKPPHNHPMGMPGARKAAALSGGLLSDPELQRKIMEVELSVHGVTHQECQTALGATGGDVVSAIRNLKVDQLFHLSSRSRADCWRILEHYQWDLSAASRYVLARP

[5] = target: Macrophage colony-stimulating factor 1 receptor (Homo sapiens) (UniProt P07333); assay: Binding affinity to c-FMS at 10 uM by immobilized ligand displacement assay
Macrophage colony-stimulating factor 1 receptor (Homo sapiens), sequence (P07333 whole entry): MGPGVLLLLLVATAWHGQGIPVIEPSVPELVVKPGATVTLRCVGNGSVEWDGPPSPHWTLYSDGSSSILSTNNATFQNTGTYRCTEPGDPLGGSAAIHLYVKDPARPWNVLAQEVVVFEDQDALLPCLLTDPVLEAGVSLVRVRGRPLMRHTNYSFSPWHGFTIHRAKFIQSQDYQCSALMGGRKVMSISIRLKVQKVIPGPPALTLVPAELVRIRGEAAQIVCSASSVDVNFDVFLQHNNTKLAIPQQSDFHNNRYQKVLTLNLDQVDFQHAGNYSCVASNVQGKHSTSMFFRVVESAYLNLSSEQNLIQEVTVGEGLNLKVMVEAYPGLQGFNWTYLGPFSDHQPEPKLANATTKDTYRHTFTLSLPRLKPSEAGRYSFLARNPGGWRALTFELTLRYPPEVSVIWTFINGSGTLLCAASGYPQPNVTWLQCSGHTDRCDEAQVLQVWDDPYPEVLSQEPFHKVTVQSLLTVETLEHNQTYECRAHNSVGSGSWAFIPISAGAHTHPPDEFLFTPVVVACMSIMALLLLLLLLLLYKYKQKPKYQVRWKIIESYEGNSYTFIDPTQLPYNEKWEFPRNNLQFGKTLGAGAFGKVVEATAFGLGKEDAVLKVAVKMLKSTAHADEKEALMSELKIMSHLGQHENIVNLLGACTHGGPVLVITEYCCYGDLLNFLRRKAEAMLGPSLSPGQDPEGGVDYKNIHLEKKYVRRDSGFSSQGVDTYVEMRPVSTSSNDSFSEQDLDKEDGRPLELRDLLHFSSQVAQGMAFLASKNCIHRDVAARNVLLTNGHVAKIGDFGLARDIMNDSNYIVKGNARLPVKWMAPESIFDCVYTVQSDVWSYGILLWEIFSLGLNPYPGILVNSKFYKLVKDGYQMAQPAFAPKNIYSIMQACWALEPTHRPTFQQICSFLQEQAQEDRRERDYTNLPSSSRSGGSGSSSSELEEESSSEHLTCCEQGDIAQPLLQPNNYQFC
In short: (§2)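 Ambit KINOMEScan competition binding panel (402 kinases). Kinase displacement from an immobilized ligand is read relative to a DMSO control. Hits are kinases showing more than […] displacement. The text gives the test concentration as 10 μM.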

[6] = target: Myosin light chain kinase family member 4 (Homo sapiens) (UniProt Q86YV6); assay: Binding affinity to MYLK4 at 10 uM by immobilized ligand displacement assay; in short: as §2
[7] = target: Protein-tyrosine kinase 6 (Homo sapiens) (UniProt Q13882); assay: Binding affinity to BRK at 10 uM by immobilized ligand displacement assay; in short: as §2
Protein-tyrosine kinase 6 (Homo sapiens), sequence (Q13882 whole entry, looked up): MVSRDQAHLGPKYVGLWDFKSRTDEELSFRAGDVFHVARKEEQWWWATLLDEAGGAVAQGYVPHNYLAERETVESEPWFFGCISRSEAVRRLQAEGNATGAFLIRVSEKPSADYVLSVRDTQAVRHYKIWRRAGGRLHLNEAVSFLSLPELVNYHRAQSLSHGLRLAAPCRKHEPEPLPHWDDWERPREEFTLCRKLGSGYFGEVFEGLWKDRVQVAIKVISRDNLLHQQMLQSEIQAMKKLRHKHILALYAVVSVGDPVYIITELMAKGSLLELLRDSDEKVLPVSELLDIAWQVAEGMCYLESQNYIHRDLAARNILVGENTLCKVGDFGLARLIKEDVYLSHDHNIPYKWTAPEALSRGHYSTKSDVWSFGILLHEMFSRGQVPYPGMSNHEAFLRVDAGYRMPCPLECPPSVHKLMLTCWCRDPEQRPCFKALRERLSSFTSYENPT

[8] = tested on: Tyrosine-protein kinase ABL1 (Homo sapiens), P00519 [F317I]; assay: Binding affinity to ABL1 F317I mutant at 10 uM by immobilized ligand displacement assay; in short: as §2
Tyrosine-protein kinase ABL1 (Homo sapiens), P00519 [F317I], sequence (P00519 whole entry F317I): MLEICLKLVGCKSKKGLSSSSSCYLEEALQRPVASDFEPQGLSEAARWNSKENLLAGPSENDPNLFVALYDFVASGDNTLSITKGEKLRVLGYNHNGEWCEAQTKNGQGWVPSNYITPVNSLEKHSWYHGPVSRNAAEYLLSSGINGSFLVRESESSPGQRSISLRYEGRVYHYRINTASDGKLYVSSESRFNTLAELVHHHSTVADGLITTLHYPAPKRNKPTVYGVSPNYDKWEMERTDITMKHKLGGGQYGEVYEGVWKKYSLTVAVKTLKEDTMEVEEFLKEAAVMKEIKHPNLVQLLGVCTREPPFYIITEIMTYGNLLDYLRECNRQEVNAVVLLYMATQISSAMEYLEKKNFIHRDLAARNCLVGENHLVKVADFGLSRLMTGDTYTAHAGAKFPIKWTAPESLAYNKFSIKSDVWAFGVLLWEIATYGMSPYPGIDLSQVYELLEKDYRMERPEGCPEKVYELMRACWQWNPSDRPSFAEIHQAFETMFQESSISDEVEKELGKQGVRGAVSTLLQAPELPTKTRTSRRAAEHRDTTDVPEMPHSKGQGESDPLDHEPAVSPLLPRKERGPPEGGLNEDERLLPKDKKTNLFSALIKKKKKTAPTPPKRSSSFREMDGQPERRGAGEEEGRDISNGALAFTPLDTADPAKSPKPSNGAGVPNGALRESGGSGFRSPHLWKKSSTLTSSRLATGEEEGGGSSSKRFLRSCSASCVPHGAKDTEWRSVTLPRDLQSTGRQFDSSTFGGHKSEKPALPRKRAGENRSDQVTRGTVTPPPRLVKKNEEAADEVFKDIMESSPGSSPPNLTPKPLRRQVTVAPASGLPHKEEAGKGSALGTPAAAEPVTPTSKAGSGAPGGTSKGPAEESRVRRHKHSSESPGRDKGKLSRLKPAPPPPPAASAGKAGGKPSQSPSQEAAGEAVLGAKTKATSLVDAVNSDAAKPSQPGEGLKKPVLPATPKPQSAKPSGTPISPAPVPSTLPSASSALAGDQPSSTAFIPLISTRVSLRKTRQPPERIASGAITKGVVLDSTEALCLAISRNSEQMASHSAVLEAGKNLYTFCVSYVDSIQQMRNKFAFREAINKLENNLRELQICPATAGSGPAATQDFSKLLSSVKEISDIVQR

[9] = tested on: Mast/stem cell growth factor receptor Kit (Homo sapiens), P10721 [L576P]; assay: Binding affinity to KIT L576P mutant at 10 uM by immobilized ligand displacement assay; in short: as §2
[10] = target: Cyclin-G-associated kinase (Homo sapiens) (UniProt O14976); assay: Binding affinity to GAK at 10 uM by immobilized ligand displacement assay; in short: as §2
NCI-H1299 = assay: Antiproliferative activity against human NCI-H1299 cells after 72 hrs; assay type: functional, cell-based; conditions: NCI-H1299, 72 h
[11] = Plasma clearance in mouse at 1 mg/kg, iv; assay type: ADME, organism-based; design: dose 1 mg/kg, route intravenous
In short: (§3)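 Single-dose pharmacokinetics: rats given 1 mg/kg intravenous or 2 mg/kg oral; mice given 1 mg/kg intravenous or 10 mg/kg oral. Plasma concentration profiles yield Tmax, Cmax, AUC0-∞, half-life, plasma clearance, Vss and oral bioavailability.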

NCI-H522 = assay: Antiproliferative activity against human NCI-H522 cells after 72 hrs; assay type: functional, cell-based; conditions: NCI-H522, 72 h
AU565 = assay: Antiproliferative activity against human AU565 cells after 72 hrs; assay type: functional, cell-based; conditions: AU565, 72 h
PC-3 = assay: Antiproliferative activity against human PC3 cells after 72 hrs; assay type: functional, cell-based; conditions: PC-3, 72 h
[12] = Oral bioavailability in mouse at 10 mg/kg; assay type: ADME, organism-based; conditions: in vivo; in short: as §3
MCF7 = assay: Antiproliferative activity against human MCF7 cells after 72 hrs; assay type: functional, cell-based; conditions: MCF7, 72 h
[13] = Volume of distribution at steady state in mouse at 1 mg/kg, iv; assay type: ADME, organism-based; design: dose 1 mg/kg, route intravenous; conditions: in vivo, read-out: Vdss; in short: as §3
[14] = Tmax in mouse at 10 mg/kg, po; assay type: ADME, organism-based; design: dose 10 mg/kg, route oral; conditions: in vivo; in short: as §3
[15] = Half life in mouse at 1 mg/kg, iv; assay type: ADME, organism-based; design: dose 1 mg/kg, route intravenous; conditions: in vivo; in short: as §3
SK-N-AS = assay: Antiproliferative activity against human SK-N-AS cells after 72 hrs; assay type: functional, cell-based
BPH-1 = assay: Antiproliferative activity against human BPH1 cells after 72 hrs; assay type: functional, cell-based; conditions: BPH-1, 72 h
[16] = AUC (0 to infinity) in mouse at 10 mg/kg, po; assay type: ADME, organism-based; design: time infinity, dose 10 mg/kg, route oral; conditions: plasma; in short: as §3
[17] = AUC (0 to infinity) in mouse at 1 mg/kg, iv; assay type: ADME, organism-based; design: time infinity, dose 1 mg/kg, route intravenous; conditions: plasma; in short: as §3
[18] = Cmax in mouse at 10 mg/kg, po; assay type: ADME, organism-based; design: dose 10 mg/kg, route oral; conditions: in vivo; in short: as §3
[19] = Volume of distribution at steady state in rat at 1 mg/kg, iv; assay type: ADME, organism-based; design: dose 1 mg/kg, route intravenous; conditions: in vivo, read-out: Vdss; in short: as §3
[20] = AUC (0 to infinity) in rat at 2 mg/kg, po; assay type: ADME, organism-based; design: time infinity, dose 2 mg/kg, route oral; conditions: plasma; in short: as §3
[21] = Plasma clearance in rat at 1 mg/kg, iv; assay type: ADME, organism-based; design: dose 1 mg/kg, route intravenous; in short: as §3
Rattus norvegicus = assay: Half life in rat at 2 mg/kg, po; assay type: ADME, organism-based; design: dose 2 mg/kg, route oral; conditions: in vivo; in short: as §3
[22] = Tmax in rat at 1 mg/kg, iv; assay type: ADME, organism-based; design: dose 1 mg/kg, route intravenous; conditions: in vivo; in short: as §3
[23] = Cmax in rat at 2 mg/kg, po; assay type: ADME, organism-based; design: dose 2 mg/kg, route oral; conditions: in vivo; in short: as §3
[24] = Tmax in rat at 2 mg/kg, po; assay type: ADME, organism-based; design: dose 2 mg/kg, route oral; conditions: in vivo; in short: as §3
[25] = Plasma clearance in rat at 2 mg/kg, po; assay type: ADME, organism-based; design: dose 2 mg/kg, route oral; in short: as §3
HeLa = assay: Antitumor activity against human HeLa cells xenografted in mouse assessed as inhibition of tumor growth at 50 mg/kg, ip bid for 28 days; assay type: functional; conditions: route intraperitoneal
In short: (§4)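 HeLa cell xenograft in mice; tumor-bearing animals injected intraperitoneally with 50 mg/kg or vehicle solution twice daily for 28 days; tumor growth compared against vehicle.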

[26] = AUC (0 to infinity) in rat at 1 mg/kg, iv; assay type: ADME, organism-based; design: time infinity, dose 1 mg/kg, route intravenous; conditions: plasma; in short: as §3
[27] = Half life in rat at 1 mg/kg, iv; assay type: ADME, organism-based; design: dose 1 mg/kg, route intravenous; conditions: in vivo; in short: as §3
[28] = Oral bioavailability in rat at 2 mg/kg; assay type: ADME, organism-based; conditions: in vivo; in short: as §3
Mus musculus = assay: Toxicity in human HeLa cells xenografted mouse assessed as tolerability at 50 mg/kg ip bid for 28 days; assay type: organism-based; design: dose 50 mg/kg, route intraperitoneal; conditions: in vivo; in short: as §4
[29] = Cmax in rat at 1 mg/kg, iv; assay type: ADME, organism-based; design: dose 1 mg/kg, route intravenous; conditions: in vivo; in short: as §3

Mitogen-activated protein kinase 7, sequence (Q13164 whole entry): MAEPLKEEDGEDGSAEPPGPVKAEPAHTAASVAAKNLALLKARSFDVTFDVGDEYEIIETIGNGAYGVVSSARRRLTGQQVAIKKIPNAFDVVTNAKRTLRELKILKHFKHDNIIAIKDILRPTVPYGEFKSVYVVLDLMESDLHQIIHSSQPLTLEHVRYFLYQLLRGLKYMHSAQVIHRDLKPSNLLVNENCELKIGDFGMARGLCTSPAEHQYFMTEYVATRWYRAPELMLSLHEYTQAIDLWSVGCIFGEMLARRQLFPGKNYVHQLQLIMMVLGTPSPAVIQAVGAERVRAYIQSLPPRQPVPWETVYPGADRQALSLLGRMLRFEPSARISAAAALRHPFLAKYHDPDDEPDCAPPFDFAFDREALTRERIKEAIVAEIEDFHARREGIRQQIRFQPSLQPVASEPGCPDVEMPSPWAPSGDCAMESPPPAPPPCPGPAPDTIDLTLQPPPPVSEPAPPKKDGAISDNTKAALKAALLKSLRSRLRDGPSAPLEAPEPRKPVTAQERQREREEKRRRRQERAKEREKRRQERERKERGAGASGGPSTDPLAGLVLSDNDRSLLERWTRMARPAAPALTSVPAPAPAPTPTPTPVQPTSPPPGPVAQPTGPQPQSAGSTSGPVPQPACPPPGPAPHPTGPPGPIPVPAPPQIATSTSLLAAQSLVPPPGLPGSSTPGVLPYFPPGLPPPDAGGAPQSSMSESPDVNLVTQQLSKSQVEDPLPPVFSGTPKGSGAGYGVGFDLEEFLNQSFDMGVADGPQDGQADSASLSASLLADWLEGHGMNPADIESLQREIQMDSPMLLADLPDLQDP

Cc1cc(N2CCN(C)CC2)ccc1Nc1ncc2c(n1)N(C)c1ccccc1C(=O)N2C
IC50 [1]: 0.28 µM

COc1cc(N2CCN(C)CC2)ccc1Nc1ncc2c(n1)N(C(C)C)c1ccccc1C(=O)N2C
IC50 [1]: 0.23 µM

COc1cc(C2CCN(C)CC2)ccc1Nc1ncc2c(n1)N(C)c1ccccc1C(=O)N2C
IC50 [1]: 0.26 µM

COc1cc(N2CCN(C)CC2)ccc1Nc1ncc2c(n1)N(C)c1ccccc1C(=O)N2C
Kd [2]: 0.0012 µM | Kd [3]: 0.01 µM | Kd [4]: 0.029 µM

COc1cc(N2CCN(C)CC2)ccc1Nc1ncc2c(n1)N(C1CCCC1)c1ccccc1C(=O)N2C
IC50 [1]: 0.2 µM

COc1cc(N2CCN(C)CC2)ccc1Nc1ncc2c(n1)N(C)c1ccccc1C(=O)N2
inhibition [5]: > 90% | inhibition [6]: > 90% | inhibition [7]: > 90% | inhibition [8]: > 90% | inhibition [9]: > 90% | inhibition [10]: > 90%

COc1cc(N2CCOCC2)ccc1Nc1ncc2c(n1)N(C)c1ccccc1C(=O)N2C
IC50 [1]: 0.26 µM

COc1cc(C(=O)NC2CCN(C)CC2)ccc1Nc1ncc2c(n1)N(C)c1ccccc1C(=O)N2C
IC50 [1]: 0.32 µM

COc1cc(C(=O)NCCN(C)C)ccc1Nc1ncc2c(n1)N(C)c1ccccc1C(=O)N2C
IC50 [1]: 0.24 µM

COc1cc(N2CCN(C)CC2)ccc1Nc1ncc2c(n1)N(C)c1ccc(Cl)cc1C(=O)N2C
IC50 [1]: 1.24 µM

CN1C(=O)c2ccccc2N(C)c2nc(Nc3ccc(S(N)(=O)=O)cc3)ncc21
IC50 [1]: 0.31 µM

COc1cc(N2CCN(C)CC2)ccc1Nc1ncc2c(n1)N(C)c1ccc(C)cc1C(=O)N2C
IC50 [1]: 3.1 µM

CCN1c2ccccc2C(=O)N(C)c2cnc(Nc3ccc(N4CCN(C)CC4)cc3OC)nc21
IC50 [1]: 0.2 µM

COc1cc(C(=O)N2CCC(N3CCCC3)CC2)ccc1Nc1ncc2c(n1)N(C)c1ccccc1C(=O)N2C
EC50 (NCI-H1299): 4.2 µM | clearance [11]: 18.4 mL/min/kg | EC50 (NCI-H522): 0.95 µM | EC50 (AU565): > 10 µM | EC50 (PC-3): 3.6 µM | bioavailability [12]: 86.6% | EC50 (MCF7): > 10 µM | Vd [13]: 5.36 L/kg | Tmax [14]: 2 h | half-life [15]: 2.62 h | EC50 (SK-N-AS): 4.4 µM | EC50 (BPH-1): 1.6 µM | AUC(0-inf) [16]: 7870 ng·h/mL | AUC(0-inf) [17]: 907 ng·h/mL | Cmax [18]: 1290 ng/mL | IC50 [1]: 0.13 µM

COc1cc(N2CCN(C)CC2)ccc1Nc1ncc2c(n1)N(C)c1cc(F)ccc1C(=O)N2C
IC50 [1]: 1.32 µM

COc1cc(N2CCN(C)CC2)ccc1Nc1ncc2c(n1)N(C)c1cc(Cl)ccc1C(=O)N2C
IC50 [1]: 11.4 µM

COc1cc(N2CCC(O)CC2)ccc1Nc1ncc2c(n1)N(C)c1ccccc1C(=O)N2C
IC50 [1]: 0.24 µM

CCOc1cc(N2CCC(O)CC2)ccc1Nc1ncc2c(n1)N(C)c1ccccc1C(=O)N2C
Vd [19]: 3.4 L/kg | AUC(0-inf) [20]: 903 ng·h/mL | clearance [21]: 25.5 mL/min/kg | t1/2 (Rattus norvegicus): 3.4 h | Tmax [22]: 4.8 min | Cmax [23]: 247 ng/mL | Tmax [24]: 0.5 h | CL/F [25]: 37 mL/min/kg | inhibition in vivo at 50 mg/kg (HeLa): 95% | AUC(0-inf) [26]: 658 ng·h/mL | half-life [27]: 2 h | bioavailability [28]: 68.6% | Activity (Mus musculus): Non-toxic | Cmax [29]: 439 ng/mL

COc1cc(N2CCNCC2)ccc1Nc1ncc2c(n1)N(C)c1ccccc1C(=O)N2C
IC50 [1]: 0.23 µM
